Data on 28 compounds can be found in PubChem BioAssay AID977617 (Broad Institute, 2014).

Molecules are shown by their SMILES. “And” between values parts separate entries of the source, which are not always exact repeats. Identical values can stand only once. The source made the active and inactive calls.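 How the source made its calls: active means cell killing, with a fitted half-maximal concentration at or below twice the top valid dose tested; inconclusive means flat fit with a moderate signal drop, or a poor fit; inactive means effect in the rising direction, plus the rest.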

System in the first test: not listed separately
As to the kind of experiment: viability loss in A549 lung cancer cells – cell-based, CellTiter-Glo luminescence, dry powder, set 13, cytotoxicity control, dose response (AID 977617). Conditions: A549 viability, CellTiter-Glo ATP luminescence, 72 h; at 26 µM (top of the series). In a few lines: (§1)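 Test system – A549 human lung carcinoma cells, cell-based viability · Amount – 1000 cells/well · Read-out – viability via ATP, lower signal means cytotoxic · Dosing – compound concentration series on A549 cells · Incubation – 24 h pre-dosing, 72 h exposure at 37 °C · Medium – DMEM, 10% FBS · Technique – CellTiter-Glo ATP luminescence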
Regarding `C[C@@H](O)C#Cc1ccc2c(c1)O[C@@H](CN(C)Cc1ccncc1)[C@@H](C)CN([C@@H](C)CO)S2(=O)=O`, the activity change, negative = cytotoxicity is -7.94% (inactive).

Turning to `COc1ccc(-c2ccc3c(c2)O[C@@H](CN(C)Cc2ccc(-c4ccccc4)cc2)[C@@H](C)CN([C@@H](C)CO)S3(=O)=O)cc1`, the activity change, negative = cytotoxicity was -11.8% (inactive).

Turning to `C[C@@H](O)C#Cc1ccc2c(c1)O[C@@H](CN(C)S(=O)(=O)c1ccc(-c3ccccc3)cc1)[C@@H](C)CN([C@@H](C)CO)S2(=O)=O`, the activity change, negative = cytotoxicity was 0.446% (inactive).

As for `C[C@@H](O)C#Cc1ccc2c(c1)O[C@@H](CN(C)Cc1cccnc1)[C@@H](C)CN([C@@H](C)CO)S2(=O)=O`, the activity change, negative = cytotoxicity is -0.989% (inactive).

`C[C@@H](O)C#Cc1ccc2c(c1)O[C@@H](CN(C)C(=O)c1ccc(-c3ccccc3)cc1)[C@@H](C)CN([C@@H](C)CO)S2(=O)=O`: the activity change, negative = cytotoxicity was -7.04% (inactive).

Turning to `CO[C@H]1CN(C)C(=O)c2ccc(NC(=O)c3ccc(F)cc3)cc2OC[C@H](C)N(C(=O)c2ccc(F)cc2)C[C@@H]1C`, the activity change, negative = cytotoxicity was 2.69% (inactive).

With `C[C@H](O)C#Cc1ccc2c(c1)O[C@@H](CN(C)Cc1ccc(-c3ccccc3)cc1)[C@@H](C)CN([C@H](C)CO)S2(=O)=O`, the activity change, negative = cytotoxicity is 12.2% (inactive).

For `CNC[C@@H]1Oc2cc(Br)ccc2S(=O)(=O)N([C@@H](C)CO)C[C@@H]1C`, the activity change, negative = cytotoxicity is -12.1% (inactive).

On to `C[C@H]1CN([C@@H](C)CO)S(=O)(=O)c2ccc(Br)cc2O[C@H]1CN(C)Cc1ccc(-c2ccccc2)cc1`, for which the activity change, negative = cytotoxicity was -3.47% (inactive).

In a further test the test system is A549 viability, CellTiter-Glo ATP luminescence, 72 h. Described as above.
Conditions: not given
In a few lines: as §1
Take `COc1ccc(-c2ccc(CN(C)C[C@@H]3Oc4cc(C#C[C@@H](C)O)ccc4S(=O)(=O)N([C@@H](C)CO)C[C@@H]3C)cc2)cc1`: the half-maximal activity concentration (AC50) was 14.1 µM.

Consider `C[C@H](O)C#Cc1ccc2c(c1)O[C@H](CN(C)Cc1ccc(-c3ccccc3)cc1)[C@@H](C)CN([C@@H](C)CO)S2(=O)=O`, for which the AC50 is 6 µM.

For `C[C@@H](O)C#Cc1ccc2c(c1)O[C@@H](CN(C)Cc1ccc(-c3cccc(Cl)c3)cc1)[C@@H](C)CN([C@@H](C)CO)S2(=O)=O`, the AC50 was 14.1 µM.

Take `COc1ccccc1-c1ccc(CN(C)C[C@@H]2Oc3cc(C#C[C@@H](C)O)ccc3S(=O)(=O)N([C@@H](C)CO)C[C@@H]2C)cc1`: the AC50 was 12.9 µM.

For the compound `C[C@H](O)C#Cc1ccc2c(c1)O[C@@H](CN(C)Cc1ccc(-c3ccccc3)cc1)[C@H](C)CN([C@@H](C)CO)S2(=O)=O`, the concentration at half-maximal activity (AC50) was 26.1 µM.

Take `C[C@H](O)C#Cc1ccc2c(c1)O[C@@H](CN(C)Cc1ccc(-c3ccccc3)cc1)[C@@H](C)CN([C@@H](C)CO)S2(=O)=O`: the AC50 was 22.6 µM.

For `C[C@H](CO)N1C[C@H](C)[C@@H](CN(C)Cc2ccc(-c3ccccc3)cc2)Oc2cc(C#C[C@@H](C)O)ccc2S1(=O)=O`, the AC50 was 27.1 µM.

Regarding `C[C@H](O)C#Cc1ccc2c(c1)O[C@@H](CN(C)Cc1ccc(-c3ccccc3)cc1)[C@H](C)CN([C@H](C)CO)S2(=O)=O`, the concentration at half-maximal activity (AC50) was 22.1 µM.

On to `Cc1ccccc1-c1ccc(CN(C)C[C@@H]2Oc3cc(C#C[C@@H](C)O)ccc3S(=O)(=O)N([C@@H](C)CO)C[C@@H]2C)cc1`, for which the AC50 was 16.7 µM.

As to `C[C@H](O)C#Cc1ccc2c(c1)O[C@H](CN(C)Cc1ccc(-c3ccccc3)cc1)[C@@H](C)CN([C@H](C)CO)S2(=O)=O`, the concentration at half-maximal activity (AC50) was 19.4 µM.

Consider `C[C@@H]1CN([C@@H](C)CO)S(=O)(=O)c2ccc(C#C[C@@H](C)O)cc2O[C@H]1CN(C)Cc1ccc(-c2ccccc2)cc1`, for which the AC50 was 26.1 µM.

For `Cc1cccc(-c2ccc(CN(C)C[C@@H]3Oc4cc(C#C[C@@H](C)O)ccc4S(=O)(=O)N([C@@H](C)CO)C[C@@H]3C)cc2)c1`, the AC50 was 15 µM.

As for `C[C@@H](O)C#Cc1ccc2c(c1)O[C@@H](CN(C)Cc1ccc(-c3ccc(Cl)cc3)cc1)[C@@H](C)CN([C@@H](C)CO)S2(=O)=O`, the AC50 was 9.62 µM.

As to `C[C@@H](O)C#Cc1ccc2c(c1)O[C@H](CN(C)Cc1ccc(-c3ccccc3)cc1)[C@@H](C)CN([C@@H](C)CO)S2(=O)=O`, the AC50 is 19.4 µM.

As for `C[C@@H](O)C#Cc1ccc2c(c1)O[C@@H](CN(C)Cc1ccc(-c3ccccc3Cl)cc1)[C@@H](C)CN([C@@H](C)CO)S2(=O)=O`, the AC50 is 14.4 µM.

In the case of `C[C@@H](O)C#Cc1ccc2c(c1)O[C@@H](CN(C)Cc1ccc(-c3ccccc3)cc1)[C@@H](C)CN([C@@H](C)CO)S2(=O)=O`, the concentration at half-maximal activity (AC50) is 17.7 µM and 19 µM.

As for `C[C@H]1CN([C@@H](C)CO)S(=O)(=O)c2ccc(C#CC(C)(C)O)cc2O[C@H]1CN(C)Cc1ccc(-c2ccccc2)cc1`, the AC50 was 19.9 µM.

For `COc1cccc(-c2ccc(CN(C)C[C@@H]3Oc4cc(C#C[C@@H](C)O)ccc4S(=O)(=O)N([C@@H](C)CO)C[C@@H]3C)cc2)c1`, the concentration at half-maximal activity (AC50) is 15.2 µM.

Regarding `Cc1ccc(-c2ccc(CN(C)C[C@@H]3Oc4cc(C#C[C@@H](C)O)ccc4S(=O)(=O)N([C@@H](C)CO)C[C@@H]3C)cc2)cc1`, the concentration at half-maximal activity (AC50) was 15.7 µM.
